In the library only some 4.1% were active in any assay of this set; here they are far more common.
SMARCA2 act: SMARCA2 function activation, primary screen. activation, % at 9.1 µM. 1% of 370,000 active. MG213 cells, MMTV-luciferase reporter, dexamethasone, overnight; in the data active = activation above about 7.8%;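 note: 0% = vehicle wells and 100% = reference activator wells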
MPTP block: inhibitors of mitochondrial permeability transition pore; isolated mouse mitochondria, Ca2+ swelling absorbance, 30 min; inhibition, % at 10 µM; 1.4% of 360,000 active; AID 602449;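 active = inhibition of 50% or more, scaled per plate between neutral and stimulator controls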;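 note: 0% = DMSO wells given calcium and 100% = 1 mM EGTA wells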
MC4R antag cAMP: antagonists of human melanocortin 4 receptor (MC4R). 0.48% of 360,000 active. P32245. inhibition, % at 6.5 µM. MC4R-expressing cells, MTII-stimulated cAMP, LANCE TR-FRET. AID 540295;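 active = inhibition above its plate's cutoff, the mean of tested wells on that plate plus 3 SD, cut at about 29% in these data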;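 note: 0% = Melanotan II alone and 100% = Melanotan II plus saturating MCL0020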
Target sequence (P32245 whole entry, looked up): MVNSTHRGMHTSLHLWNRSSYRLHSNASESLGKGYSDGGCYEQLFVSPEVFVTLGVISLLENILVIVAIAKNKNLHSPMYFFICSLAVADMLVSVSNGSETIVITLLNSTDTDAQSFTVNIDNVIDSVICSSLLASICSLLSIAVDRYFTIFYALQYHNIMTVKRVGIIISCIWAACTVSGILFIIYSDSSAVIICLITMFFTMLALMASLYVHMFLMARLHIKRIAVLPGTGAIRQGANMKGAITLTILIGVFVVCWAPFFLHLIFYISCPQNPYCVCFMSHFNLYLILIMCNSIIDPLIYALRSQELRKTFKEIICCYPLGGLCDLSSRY
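System: U2OS cells stably expressing human melanocortin 4 receptor (MC4R). Reagent: Melanotan II challenge after compound preincubation. Doses: 6.5 µM. Times: 30-min compound, 1-h challenge, 1-h detection, room temperature. Measured by: TR-FRET with Eu-cAMP and labeled anti-cAMP, 671 nm. Replicates: singlicate.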
MC4R ag barr: activates human MC4R beta-arrestin recruitment; P32245; U2OS MC4R beta-arrestin complementation, luminescence; percent of melanotan II response, DMSO zero; activation, % at 8.9 µM; 0.98% of 360,000 active;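 active = activation above a per-plate cutoff, the mean activation of sample wells on that plate plus 3 SD, cut at about 8% in these data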
ATG4B inh: ATG4B (human) cysteine protease inhibition; Q9Y4P1; ATG4B cleavage of LC3-PLA2, NBD-HPC fluorescence, 1 h; inhibition, % at 8.33 µM; 0.51% of 340,000 active; in the data active = inhibition above about 40%
MC4R barr ag: human MC4R beta-arrestin agonism confirmation; activation, % at 8.9 µM; shares compounds with MC4R ag barr; AID 602192; 31% of 2,400 active; U2OS MC4R beta-arrestin recruitment, luminescence; scaled DMSO 0%, Melanotan II 100%;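 active = mean activation across replicates above the hit cutoff set in the earlier primary screen, cut at about 8% in these data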
MOR-DOR barr ag: counter-screen for MC4R agonists: agonists of mu-delta opioid heterodimer. activation, % at 9.2 µM. U2OS PathHunter beta-arrestin, beta-gal luminescence; percent of deltorphin B response, DMSO zero. shares compounds with MC4R ag barr. 5.8% of 2,400 active;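 active = mean activation across replicates exceeds the hit threshold derived in the earlier primary screen, cut at about 18% in these data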;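 note: 100% = deltorphin B at 0.9 µM final and 0% = DMSO alone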
Rh123 counter: mitochondrial membrane potential, counter-screen; shares compounds with MPTP block; isolated mitochondria, Rhodamine 123 fluorescence; inhibition, % at 10 µM; 78% of 5,000 active; AID 624504; in the data active = inhibition above about 22%;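 note: 0% = DMSO vehicle and 100% = positive control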
Numbers without * were called inactive; / = not tested or not shown; + = active, no number.

SMILES	SMARCA2 act	MPTP block	MC4R antag cAMP	MC4R ag barr	ATG4B inh	MC4R barr ag	MOR-DOR barr ag	others
CC(C)OC(=O)c1c(NC(=O)Cn2cnc([N+](=O)[O-])n2)sc2c1CCCC2	0	0	11	9.9*	-4	0	4
CCOc1ccc(/C=N/NC(=O)c2cc3c(OC)cccc3[nH]2)cc1	1	1	-8	11*	-6	3	18*
CCN1CCN(c2cc(N3CCc4ccccc4C3)c(F)cc2[N+](=O)[O-])CC1	-3	104*	-6	15*	17	14*	15	Rh123 counter=-12
CC(=O)c1ccc(NC(=O)c2ccccc2Sc2ncnc3sc(C)c(C)c23)cc1	-1	1	3	-3	-7	/	/
C#CCOCCOCCOCCNc1nc(N2CCOCC2)nc(N2CCN(C(=O)CCCCCCCCCCNC(=O)[C@@H](CCSC)n3cc(CCO)nn3)CC2)n1	1	0	6	0	-17	/	/
COc1ccc(-n2nnnc2C2(C)CCC(=O)N2Cc2ccccc2)cc1 (centres undefined)	2	3	/	/	/	/	/
C[C@@H]1CCCCO[C@H](CN(C)C(=O)C2CCCCC2)[C@@H](C)CN([C@H](C)CO)C(=O)c2cc(NS(=O)(=O)c3cccs3)ccc2O1	-3	/	/	/	/	/	/
O=C(N/N=C/c1ccc(F)cc1)c1cccc(NC(=O)c2ccc(F)cc2)c1	6	2	0	42*	-1	2	2
N#Cc1c(-c2ccccc2)cc(C2CC2)nc1N	1	0	4	0	-5	/	/
C#CCN1CC(COc2ccccc2)OCCS1(=O)=O (centres undefined)	-4	/	/	/	/	/	/
O=C(COC(=O)c1ccc2ccccc2c1)Nc1ncc(C(F)(F)F)cc1Cl	-1	0	3	10*	-1	6	4
COc1ccc(NC(=O)Nc2nnc(-c3cccs3)s2)cc1	1	69*	-2	13*	3	0	5	Rh123 counter=69*
O=C(NC1CCCCN(Cc2ccc(Cl)cc2)C1=O)c1cccs1 (centres undefined)	-3	/	/	/	/	/	/
COc1ccc(NC(=S)N/N=C/c2ccc(F)c(F)c2)cc1	0	5	12	14*	-5	3	7
Cn1cc(CN2CCC(C(=O)N3CCCC3)CC2)c(-c2ccccc2F)n1	6	-2	4	2	5	/	/
COc1cccc(C(=O)N[C@H](C(=O)N2CCC[C@H]2C(=O)NCc2ccccc2)C2CCCCC2)c1	-4	/	/	/	/	/	/
O=[N+]([O-])c1cccc(N/N=C/c2cc([N+](=O)[O-])ccc2O)c1	4	64*	-10	11*	10	-6	3	Rh123 counter=61*
COc1cccc(N2CCN(C(=O)CCCCCn3c(=S)[nH]c4cc5c(cc4c3=O)OCO5)CC2)c1	1	-1	-2	35*	10	14*	21*
Cc1ccc2[nH]c(=O)c(CN(CCCN(C)C)C(=O)Nc3ccc(Cl)cc3)cc2c1	2	0	1	-2	-13	/	/
O=C(c1cc(COc2ccc3ncccc3c2)on1)N1CCCC(O)C1 (centres undefined)	-1	2	4	-2	-1	/	/
CCCCCCOc1ccc(/C(C)=N/NC2=NCCN2)cc1	0	94*	2	11*	4	29*	12	Rh123 counter=-2
O=C(CSc1nccc(-c2ccc(Br)cc2)n1)NCCc1ccccc1	0	1	6	12*	-3	1	4
CCc1ccccc1NC(=O)C1NC(=O)CC1c1ccccc1 (centres undefined)	-2	3	8	-1	-3	/	/
CCOC(=O)CC[C@H]1CC[C@]2(CCCN(S(=O)(=O)C3CCCCC3)C2)O1	2	/	/	/	/	/	/
CCCCCN=C(N)N/N=C/c1c[nH]c2ccc(OC)cc12	-10	85*	13	10*	22	14*	31*	Rh123 counter=23*
SMILES	SMARCA2 act	MPTP block	MC4R antag cAMP	MC4R ag barr	ATG4B inh	MC4R barr ag	MOR-DOR barr ag	others
COc1ccc(C2Nc3ccccc3C(=O)N2c2ccc(C)cc2)cc1Cn1nnc2ccccc21 (centres undefined)	7	0	2	-1	-10	/	/
C=CCc1cccc(/C=N/NC(=O)CCCNc2ccc(C)cc2)c1O	-2	54*	-1	16*	-13	0	3	Rh123 counter=30*
CCCCN(C)C(=O)c1ccc(Nc2nc(C(N)Cc3ccc(C(F)(F)F)cc3)cs2)nc1 (centres undefined)	-4	3	5	30*	/	23*	35*
COC(=O)CSc1cnc2ccccc2n1	1	-13	12	0	0	/	/
O=C(NCCc1ccc(Cl)cc1)c1cc(-c2ccccn2)nc2ccccc12	0	-1	16	11*	5	5	5
Cc1nn(-c2ccccc2)c2sc(C(=O)NCC3CCCO3)cc12 (centres undefined)	-3	/	/	/	/	/	/
CCN(CC)c1ccc(/C=N/NC(=O)Cc2nnc(NC(=O)Nc3ccccc3)s2)cc1	0	8	1	11*	-2	0	2
COCCN1C=C2C(=O)C(C)(OC(=O)CCC(=O)OC)C(=O)C(Br)=C2C=C1c1ccc(OC)cc1 (centres undefined)	/	-1	-5	0	-3	/	/
Cc1cc(C)cc(OCC(O)CN2CCC(CN3C(=O)c4cccc5cccc(c45)C3=O)CC2)c1 (centres undefined)	-5	98*	9	31*	-18	33*	14	Rh123 counter=100*
CCNc1nc(NCC)nc(SCCOC(=O)c2ccccc2)n1	-1	0	-1	-2	-14	/	/
O=C(Nc1nnc(SCc2ccc(F)cc2)s1)c1ccc2ncsc2c1	3	2	4	17*	-9	-1	3
Cc1ccc2c(c1)c1c3n2CCCNC3CCC1 (centres undefined)	-3	-5	-7	0	4	/	/
COCCCNC(=O)c1c(N)n(/N=C/c2cccnc2)c2nc3ccccc3nc12	-3	+	3	10*	-2	5	5	Rh123 counter=-2
Nc1nc(CCl)nc(N(c2ccccc2)c2ccccc2)n1	-4	1	14	18*	-13	13*	31*
Cc1cccc(Cn2cc3c(=O)n(Cc4cccc(F)c4)nc-3c3ccccc32)c1	0	-1	24	17*	8	-2	10
Nc1ccc(O)cc1C(=O)OCC(=O)c1ccc(C2CCCCC2)cc1	-7	6	7	21*	21	12*	14
O=C(Nc1ccc(F)cc1)C1C(c2ccccc2)C1(Cl)Cl (centres undefined)	-6	92*	-2	15*	21	0	11	Rh123 counter=90*
COC(=O)[C@]12C[C@H](CC(=O)NCc3cccc(C(F)(F)F)c3)C(=O)N(CCC3=CCCCC3)C1=C[C@H](COCc1ccccc1)O[C@@H]2C	-5	/	/	/	/	/	/
O=c1[nH]c2cc(C(F)(F)F)ccc2n1-c1cc(C(F)(F)F)ccc1O	-3	4	-7	10*	-3	1	10
Cc1csc(SCC(=O)Nc2ccccn2)n1	0	-5	3	-1	-7	/	/
